Screening results deposited in PubChem by Sanford-Burnham Center for Chemical Genomics.
The list is not random: actives were taken first. Their share in the collection is about 2.5%.
SENP6 block: SENP6 protease inhibition. 330,000 tested, 1.8% active. Q9GZR1. Recombinant SENP6 catalytic domain, aminoluciferin luminescence. inhibition, % at 10 µM;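 active means inhibition above about 50% at the single tested dose, limit read from the data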;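 further: plate controls were DMSO wells with enzyme for no effect and DMSO wells lacking enzyme for full effect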
Target sequence (Q9GZR1 628-1112 limits assumed): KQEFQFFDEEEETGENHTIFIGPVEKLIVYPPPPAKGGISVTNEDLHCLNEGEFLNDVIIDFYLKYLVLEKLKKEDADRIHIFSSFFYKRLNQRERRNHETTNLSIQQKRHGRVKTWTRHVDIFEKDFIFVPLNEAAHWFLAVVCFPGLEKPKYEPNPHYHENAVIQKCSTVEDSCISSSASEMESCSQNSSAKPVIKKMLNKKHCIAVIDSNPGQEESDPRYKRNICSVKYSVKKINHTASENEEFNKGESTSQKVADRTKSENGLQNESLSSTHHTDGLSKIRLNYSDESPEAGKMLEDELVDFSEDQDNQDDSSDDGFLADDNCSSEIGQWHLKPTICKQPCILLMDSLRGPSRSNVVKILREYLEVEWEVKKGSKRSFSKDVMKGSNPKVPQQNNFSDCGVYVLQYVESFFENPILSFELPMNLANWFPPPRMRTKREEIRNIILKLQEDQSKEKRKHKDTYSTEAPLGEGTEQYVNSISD
SENP7 inh: blocks the human protease SENP7; inhibition, % at 5 µM; AID 434973; 330,000 tested, 1.5% active; recombinant SENP7, Z-RLRGG-aminoluciferin luminescence, 40 min;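 active means inhibition above about 50% at the single test dose, limit read from the data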;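 further: plate controls were DMSO with enzyme for no effect and no enzyme buffer wells for full effect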
SENP1 FRET inh: inhibitors of human SENP1 SUMO protease catalytic domain | 360,000 tested, 0.21% active | inhibition, % at 10 µM | Q9P0U3 | recombinant SENP1 catalytic domain, CyPet-SUMO1-YPet FRET cleavage;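 active means inhibition at least 30% at 10 µM, raw YFP signal under a set limit, fluorescence ratio 0.5 to 1.5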;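 further: 0% = enzyme with DMSO and 100% = no enzyme wells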
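Test system: recombinant human SENP1 catalytic domain, His6-tagged / Medium: pH 8 Tris buffer with EDTA, NaCl, BME, BSA, NP40, catalase / Also added: SUMO1 FRET substrate flanked by Cypet and Ypet, 25 nM / Times: 50 min reaction at room temperature / Signal: FRET, CFP and YFP emission / Control set: no-enzyme low control and enzyme-plus-DMSO high control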
SENP8 block-1: inhibitors of human SENP8 protease. AID 2540. Q96LD8. 330,000 tested, 1.2% active. inhibition, % at 10 µM. purified SENP8, Z-RLRGG-aminoluciferin cleavage, luminescence; in the data active means inhibition above about 50%
SENP8 block-2: blocks human SENP8 cleavage of Nedd8 substrate | recombinant SENP8, Nedd8 substrate fluorescence | inhibition, % at 20 µM | 360,000 tested, 0.64% active | AID 602440; in the data active means inhibition mostly above about 40%, no sharp cut-off; inactive means mostly below about 27%
SENP8 conf: confirmation of human SENP8 protease inhibitors; shares compounds with SENP8 block-2; purified SENP8, Nedd8-AMC/pro-Nedd8 cleavage fluorescence, 30 min; inhibition, % at 25 µM; 1,400 tested, 15% active; AID 624319; in the data active means inhibition mostly above about 39%, no sharp cut-off; inactive means mostly below about 34%
Numbers without * were called inactive; nt = no result shown.

SMILES	SENP6 block	SENP7 inh	SENP1 FRET inh	SENP8 block-1	SENP8 block-2	SENP8 conf
COC(=O)c1nn(-c2ccc(OC)cc2)c(=O)cc1NN	-9.9	7.3	2.6	1.4	56.6*	9.2
COc1ccc(NC2CS(=O)(=O)CC2NCc2ccccc2)cc1 (centres undefined)	7.0	2.8	-2.4	-3.1	40.2*	14.6
Nc1nnnn1/N=C/c1cccc(O)c1	6.8	-3.3	2.1	-12.8	14.8	nt
S=C(Nc1cccc(Cl)c1)N(CCCN1CCCC1)Cc1cccn1Cc1ccc(Cl)cc1	-7.9	1.9	-1.2	-0.6	40.3*	29.2
CCN(CC)S(=O)(=O)c1cccc(C(=O)OCC(=O)NCCN2C(=O)CSC2=O)c1	8.2	-9.3	4.3	4.6	11.6	nt
O=C(Nc1ccc(NC(=O)c2ccc3c(c2)OCCO3)cc1)c1ccccc1	-30.5	-8.8	-0.8	5.2	7.6	nt
COc1ccc([N+](=O)[O-])cc1NC(=O)C(C)N1CCN(C(=O)c2ccco2)CC1 (centres undefined)	-13.3	-8.9	1.4	-0.3	37.9*	16.0
CC1=NN(Cc2ccccc2)C(=O)C1	9.2	12.2	2.2	4.0	42.8*	25.5
CCc1ccc(NC(=O)NCCN2CCc3ccccc3C2)cc1	0.2	-1.8	-2.6	-3.9	44.6*	15.9
COC(=O)C[C@H]1C[C@H]2c3cc(NC(=O)C4CCOCC4)ccc3O[C@H]2[C@H](CO)O1	nt	nt	-0.8	nt	-8.0	nt
O=C(c1ccc(COCC(F)(F)F)o1)N1CCCC1	8.0	1.6	0.8	6.0	9.5	nt
c1ccc(CN(Cc2cccs2)C(c2cccs2)c2nnnn2C2CCCC2)cc1 (centres undefined)	-2.2	-1.7	0.5	-6.4	42.7*	11.6
O=C(CCCn1c(=O)oc2ccccc21)N1CCc2ccccc2C1	-2.8	-0.5	-0.5	-7.5	48.3*	78.4*
Cc1cc2ccccc2c(=O)[nH]1	-1.6	-1.3	2.0	1.1	-62.0	nt
Cc1ccc(S(=O)(=O)NCC2CCC(C(=O)NCc3cccnc3)CC2)cc1 (centres undefined)	10.4	-0.8	1.8	-9.0	2.5	nt
CCOC(=O)c1[nH]c(C)c(C(=O)OCC(=O)N2CCCCC2C)c1C (centres undefined)	-4.8	-14.8	3.3	-0.3	41.0*	13.8
COc1ccc(CCn2nnnc2C(CC(C)C)N2CCN(c3ncccn3)CC2)cc1OC (centres undefined)	2.2	1.0	3.4	3.7	42.8*	8.4
CCCCOc1ccc(C(=O)N2CCCCCC2)cc1	18.1	-8.1	1.8	-6.6	20.1	nt
COc1cc(N(C(C)=O)c2ccc(O)c(C(=O)O)c2)c2ncccc2c1	nt	nt	2.7	nt	44.0*	61.2*
Cc1ccoc1C(=O)NCCCNC(=O)c1occc1C	-3.9	-1.0	1.3	1.0	61.9*	81.5*
O=c1oc2ccccc2cc1-c1nnc(-c2cccc(Br)c2)o1	1.5	43.1	-2.0	-15.7	-286.3	nt
COc1ccc(-n2[nH]c(C)cc2=O)cc1	-5.8	-3.5	-1.6	-5.3	67.8*	40.5
COc1ccc(Cn2nnc3c(=O)[nH]c(C4CCN(S(=O)(=O)c5ccc(C)cc5)CC4)nc32)cc1	-7.6	-2.2	1.6	4.8	-0.7	nt
Cc1cc(OCC(=O)Nc2ccc(Br)cc2)cc2c1C(=O)CC(C)(C)O2	-7.5	2.4	1.1	-7.9	40.6*	15.8
Cc1ccc(Cc2cnc(NC(=O)/C(C#N)=C/c3ccc(-c4ccccc4[N+](=O)[O-])o3)s2)cc1	16.3	7.7	16.0	7.2	46.9*	17.9
SMILES	SENP6 block	SENP7 inh	SENP1 FRET inh	SENP8 block-1	SENP8 block-2	SENP8 conf
O=C(Nc1c(-c2ccccc2)nc2ccccn12)c1ccco1	-12.2	4.9	1.9	3.3	3.7	nt
CCOc1ccc(NC(=O)CN(C)C(=O)c2c(C)nn(-c3ccccc3)c2Cl)cc1OCC	-3.0	-4.1	-0.4	6.8	4.7	nt
COc1ccccc1OCC(=O)Nc1ccncc1	-4.2	-4.1	-2.9	-6.2	12.4	nt
CCOc1cc(C(=S)N2CCOCC2)cc(Br)c1OS(=O)(=O)c1ccccc1	-7.6	-5.6	1.1	6.2	41.6*	65.7*
Cc1ccc(C=C2C=C(c3ccccc3)OC2=O)cc1	nt	nt	-76.9	nt	-25.0	nt
O=Cc1cc(N=Nc2ccccc2Cl)ccc1O	46.7	-1.0	5.7	47.1	38.6	nt
COc1ccc(OC)c(S(=O)(=O)N2CCC(C(=O)NCc3ccncc3)CC2)c1	-18.6	1.6	2.8	-2.4	2.8	nt
Cc1c(CN(C)C)c2c(n1C)C(=O)c1ccc(Br)cc1-2	10.0	-1.4	-0.3	-7.5	13.2	nt
O=C(CS(=O)(=O)Cc1ccccc1)N1CCc2ccccc2C1	5.7	-10.0	-2.7	-3.2	50.2*	76.3*
COc1ccc(NC(C)C(=O)N/N=C/c2ccccc2OCc2ccc(Br)cc2)cc1 (centres undefined)	16.0	5.2	-0.4	8.9	28.3	nt
CC1=NN(c2cc(Cl)c(S(=O)(=O)O)cc2Cl)C(=O)C1	nt	nt	2.5	nt	65.9*	13.6
O=C(Nc1cccc(Cl)c1)c1ccc(NCCCN2CCOCC2)c([N+](=O)[O-])c1	-6.4	-0.2	3.3	-5.5	41.0*	13.3
COc1ccc2[nH]cc(CCNC(=O)COc3ccc4ccc(=O)oc4c3)c2c1	-10.1	5.1	-0.1	11.2	42.2*	6.2
CCC(=O)N(CCC(Cc1ccccc1)c1ccc2c(c1)OCO2)Cc1ccccc1F (centres undefined)	7.0	2.3	1.8	8.0	40.1*	13.6
N#C/C(=C\c1ccc(O)c([N+](=O)[O-])c1)c1nc2ccccc2s1	nt	nt	32.2*	nt	54.2*	42.3*
O=C(O)c1cc([N+](=O)[O-])ccc1N1CCCCC1	-13.3	-5.1	3.2	-7.7	41.5*	16.4
C[C@@H]1CN([C@H](C)CO)C(=O)CCCn2cc(nn2)CO[C@H]1CN(C)S(=O)(=O)c1ccc(-c2ccccc2)cc1	nt	nt	2.2	nt	15.0	nt
COc1cc(NC(=O)Nc2nnc([C@H]3C[C@H](O)[C@@H](CO)O3)s2)cc(OC)c1	nt	nt	0.0	nt	-1.8	nt
CCN(Cc1cc(OC)c(OC)c(OC)c1)C(=S)Nc1cccc(SC)c1	-4.3	5.0	2.9	-0.2	15.8	nt
CCOC(=O)c1cc([N+](=O)[O-])cc([N+](=O)[O-])c1Sc1ncnc2nc[nH]c12	nt	nt	0.7	nt	63.3*	34.4
Fc1ccc(C2Nc3cccc4cccc(c34)N2)cc1	14.5	-3.5	5.6	1.2	34.3	nt
O=C(NNC(=S)NCc1ccco1)c1ccc(S(=O)(=O)N2CCOCC2)cc1	-7.9	1.9	0.7	4.8	-13.5	nt
